# Activity calls are given as the source filed them.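 How the source made its calls: active means GFP response above 150% of the DMSO control; inconclusive means fewer than 70 events counted in any yeast strain; inactive means the rest.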
# Test: hit retest on RPL19A-GFP reporter strain – cell-based, S. cerevisiae, flow cytometry, cherry picks, mother/daughter gates, confirmation (AID 2270)
# Conditions: 3 h, measured here: mother cell gate, at 10 µM, stronger effect = lower value, 100 = same GFP as DMSO wells
row,Structure (SMILES),GFP response vs DMSO [%]
1,CCCCCCNC(=O)c1c(O)c2cccc3c2n(c1=O)CCC3,100
2,Cc1ccc(N2CCN(C(=O)c3ccccc3)CC2)c(C)c1,99.5
3,COc1ccccc1-c1noc(CCC(=O)Nc2cccc(C)c2)n1,100
4,O=C(NC(=S)NNC(=O)c1ccc(Cl)cc1Cl)c1cccnc1,102
5,CN1C(=O)c2cccc3c(Cl)ccc(c23)C1=O,98
6,Cc1nc2c(-c3ccc(F)cc3)c(C)nn2c(N2CCOCC2)c1C,100
7,CCOc1cc(-c2nc3cc(C)ccn3c2NCC2CCCO2)ccc1O (stereo not given),101
8,CCOC(=O)CS(=O)(=O)c1nc(-c2ccccc2)cc(C(F)(F)F)n1,96.2
9,C[n+]1ccc(/C=C/c2c[nH]c3ccc(F)cc23)cc1,102
10,COc1cc(NC(=O)c2ccc(F)cc2)ccc1NC(=O)c1cc2ccccc2o1,94.3
11,O=C(NCc1cccnc1)c1cnc2n(c1=O)CCS2,101
12,O=C(Nc1cc(Sc2ccccn2)cc([N+](=O)[O-])c1)c1cccc(F)c1,95.9
13,O=C1CC(SCCO)C(=O)N1c1ccc(Oc2ccccc2)cc1 (stereo not given),101
14,Cc1cc(NCCN2CCOCC2)n2ncc(-c3ccccc3)c2n1,99.4
15,O=C(Nc1cccc(O)c1)c1ccccc1,96.4
16,Cc1nn(C)c(C(=O)Sc2cccc(Cl)c2)c1[N+](=O)[O-],99.4
17,COc1ccc(N2C(=O)C(Cl)=C(Nc3ccccc3O)C2=O)cc1,100
18,COc1ccc(Br)cc1/C=C/C(=O)c1ccc(NC(C)=O)cc1,97.7
19,CC(=O)N(\C=C/C=C/C=C1\Sc2ccccc2C1=O)c1ccccc1,108
20,N#C/C(=C\c1ccccn1)c1nc2ccccc2s1,172

row,Structure (SMILES),GFP response vs DMSO [%]
1,CS(=O)(=O)Nc1cccc(C2=NN(S(C)(=O)=O)C(c3ccc4c(c3)OCO4)C2)c1 (stereo not given),98.7
2,C/C(=N\NC(=O)c1cccc(Br)c1)c1ccccn1,102
3,O=C(O)Cc1ccc2ccc3ccccc3c2c1,97.8
4,Cc1ccc(S(=O)(=O)N(Cc2ccccc2)Cc2ccco2)cc1,104
5,O=C1c2ccsc2SCCN1Cc1c(F)cccc1Cl,93.9
6,CS/C(N)=N/N=C/c1ccc2c(c1)OCO2,97.7
7,COc1ccc(C(=O)NNC(=S)NC(=O)/C=C/c2cccs2)cc1,104
8,COCc1nnc(NC(=O)c2ccc(S(=O)(=O)N(C)C3CCCCC3)cc2)o1,97.2
9,COC(=O)c1ccc(/C=N/OCC(=O)NCCc2ccc(OC)c(OC)c2)cc1,98.7
10,CC(C)CC[n+]1ccccc1/C=C/c1ccc(N(C)C)cc1,95.5
11,COc1cccc(NC(=O)/C=C/c2ccc([N+](=O)[O-])cc2)c1,93.2
12,O=C(c1ccc(Cl)cc1)N1CCN(c2cccc3[nH]ccc23)CC1,93.1
13,CCc1ccc(NC(=O)c2nc(S(=O)(=O)Cc3ccccc3)ncc2Cl)cc1,93.8
14,c1ccc2oc(SCc3nc4ccccc4s3)nc2c1,98.9
15,CCOC(=O)CSC1=NC(=O)/C(=C\c2ccc(Cl)cc2)S1,94.6
16,COc1ccc(C2CC(c3ccccc3)=NN2S(=O)(=O)c2ccccc2)c(OC)c1 (stereo not given),99.1
17,FC(F)(F)c1cc(-c2cccs2)nc2cc(-c3cccs3)nn12,102
18,CC1CN(c2nc3ccccn3c(=O)c2/C=C(\C#N)C(=O)N2CCOCC2)CC(C)O1 (stereo not given),98.4
19,Cc1ccc(CC2CC(=O)N(Cc3ccco3)C2=O)cc1 (stereo not given),101
20,Cc1ccc(-c2nnc(NC(=O)c3ccc([N+](=O)[O-])o3)o2)c(C)c1,99.8

# Test: yeast TOR pathway reporter LAP4-GFP change – cell-based, cherry picks, flow cytometry, mother/daughter gates, confirmation (AID 2271);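 further: ratio of sample to DMSO plate mean so 100% equals DMSO level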
# Conditions: S. cerevisiae LAP4-GFP strain, 3 h, at 10 µM, stronger effect = higher value, 100 means same as DMSO control
# Method in brief: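 Material – Alexa Fluor 633-labelled Saccharomyces cerevisiae GFP-fusion strain, single-plex · Incubation – compound exposure 3 h at 30 °C, end-over-end rotation · Measured by – GFP by flow cytometry · Measure – median GFP fluorescence as percent of plate-mean DMSO wells · Control set – positive rapamycin (400 ng/mL), negative DMSO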
row,Structure (SMILES),GFP response relative to DMSO
1,CCCCCCNC(=O)c1c(O)c2cccc3c2n(c1=O)CCC3,97.9% (inactive)
2,Cc1ccc(N2CCN(C(=O)c3ccccc3)CC2)c(C)c1,95.4% (inactive)
3,COc1ccccc1-c1noc(CCC(=O)Nc2cccc(C)c2)n1,96.5% (inactive)
4,O=C(NC(=S)NNC(=O)c1ccc(Cl)cc1Cl)c1cccnc1,97.3% (inactive)
5,CN1C(=O)c2cccc3c(Cl)ccc(c23)C1=O,107% (inactive)
6,Cc1nc2c(-c3ccc(F)cc3)c(C)nn2c(N2CCOCC2)c1C,96.5% (inactive)
7,CCOc1cc(-c2nc3cc(C)ccn3c2NCC2CCCO2)ccc1O (stereo not given),88.2% (inactive)
8,CCOC(=O)CS(=O)(=O)c1nc(-c2ccccc2)cc(C(F)(F)F)n1,204% (active)
9,C[n+]1ccc(/C=C/c2c[nH]c3ccc(F)cc23)cc1,113% (inactive)
10,COc1cc(NC(=O)c2ccc(F)cc2)ccc1NC(=O)c1cc2ccccc2o1,96.1% (inactive)
11,O=C(NCc1cccnc1)c1cnc2n(c1=O)CCS2,101% (inactive)
12,O=C(Nc1cc(Sc2ccccn2)cc([N+](=O)[O-])c1)c1cccc(F)c1,101% (inactive)
13,O=C1CC(SCCO)C(=O)N1c1ccc(Oc2ccccc2)cc1 (stereo not given),103% (inactive)
14,Cc1cc(NCCN2CCOCC2)n2ncc(-c3ccccc3)c2n1,107% (inactive)
15,O=C(Nc1cccc(O)c1)c1ccccc1,95.4% (inactive)
16,Cc1nn(C)c(C(=O)Sc2cccc(Cl)c2)c1[N+](=O)[O-],126% (inactive)
17,COc1ccc(N2C(=O)C(Cl)=C(Nc3ccccc3O)C2=O)cc1,102% (inactive)
18,COc1ccc(Br)cc1/C=C/C(=O)c1ccc(NC(C)=O)cc1,89.4% (inactive)
19,CC(=O)N(\C=C/C=C/C=C1\Sc2ccccc2C1=O)c1ccccc1,153% (active)
20,N#C/C(=C\c1ccccn1)c1nc2ccccc2s1,584% (active)

row,Structure (SMILES),GFP response relative to DMSO
1,CS(=O)(=O)Nc1cccc(C2=NN(S(C)(=O)=O)C(c3ccc4c(c3)OCO4)C2)c1 (stereo not given),99.2% (inactive)
2,C/C(=N\NC(=O)c1cccc(Br)c1)c1ccccn1,163% (active)
3,O=C(O)Cc1ccc2ccc3ccccc3c2c1,106% (inactive)
4,Cc1ccc(S(=O)(=O)N(Cc2ccccc2)Cc2ccco2)cc1,87.8% (inactive)
5,O=C1c2ccsc2SCCN1Cc1c(F)cccc1Cl,112% (inactive)
6,CS/C(N)=N/N=C/c1ccc2c(c1)OCO2,106% (inactive)
7,COc1ccc(C(=O)NNC(=S)NC(=O)/C=C/c2cccs2)cc1,201% (active)
8,COCc1nnc(NC(=O)c2ccc(S(=O)(=O)N(C)C3CCCCC3)cc2)o1,103% (inactive)
9,COC(=O)c1ccc(/C=N/OCC(=O)NCCc2ccc(OC)c(OC)c2)cc1,97.4% (inactive)
10,CC(C)CC[n+]1ccccc1/C=C/c1ccc(N(C)C)cc1,107% (inactive)
11,COc1cccc(NC(=O)/C=C/c2ccc([N+](=O)[O-])cc2)c1,102% (inactive)
12,O=C(c1ccc(Cl)cc1)N1CCN(c2cccc3[nH]ccc23)CC1,108% (inactive)
13,CCc1ccc(NC(=O)c2nc(S(=O)(=O)Cc3ccccc3)ncc2Cl)cc1,126% (inactive)
14,c1ccc2oc(SCc3nc4ccccc4s3)nc2c1,106% (inactive)
15,CCOC(=O)CSC1=NC(=O)/C(=C\c2ccc(Cl)cc2)S1,197% (active)
16,COc1ccc(C2CC(c3ccccc3)=NN2S(=O)(=O)c2ccccc2)c(OC)c1 (stereo not given),99.5% (inactive)
17,FC(F)(F)c1cc(-c2cccs2)nc2cc(-c3cccs3)nn12,97% (inactive)
18,CC1CN(c2nc3ccccn3c(=O)c2/C=C(\C#N)C(=O)N2CCOCC2)CC(C)O1 (stereo not given),102% (inactive)
19,Cc1ccc(CC2CC(=O)N(Cc3ccco3)C2=O)cc1 (stereo not given),93.8% (inactive)
20,Cc1ccc(-c2nnc(NC(=O)c3ccc([N+](=O)[O-])o3)o2)c(C)c1,161% (active)

# — PubChem BioAssay
